From ChEMBL document CHEMBL3244091, “Effects of thiophene analogues of chloroamphetamines on central serotonergic mechanisms” (J Med Chem, 1978)
The source made the active and inactive calls. The calls are words filed in the database; no cut-off is given here.

Key:
[1] = Toxicity in ip dosed ICR Swiss mouse; format: organism-based; conditions: in vivo
Rattus norvegicus [2] = assay: Reduction in 5-HT level in Wistar rat brain synaptosomes at 15 mg/kg, ip measured after 24 hrs by fluorometric assay; format: functional; parameters: scale not given: the % may be the effect or the level left; conditions: route intraperitoneal
Rattus norvegicus [3] = assay: Reduction in 5-HT level in Wistar rat brain synaptosomes at 15 mg/kg, ip measured after 4 hrs by fluorometric assay; format: functional; parameters: scale not given: the % may be the effect or the level left; conditions: route intraperitoneal
Mus musculus [4] = assay: Increase in spontaneous locomotor activity in ICR Swiss mouse at 10 mg/kg, ip measured after 30 to 270 mins post compound administration; format: functional, organism-based; parameters: dose 10 mg/kg
Method in brief: (§1)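 Male ICR Swiss mice (20-25 g), compound in saline ip, housed three per cage at ≤18 °C. Starting 30 min and 4.5 h after injection, each mouse was placed in a circular actophotometer (25 cm diameter, four photocells, central light) for 30 min. A count was scored per cross of two consecutive beams (locomotion only). Means of at least eight animals per group.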

[5] = target: Sodium-dependent serotonin transporter (Rattus norvegicus) (UniProt P31652); assay: Inhibition of SERT-mediated 5-HT uptake in Wistar rat brain synaptosomes at 0.2 uM; format: subcellular
Rattus norvegicus [6] = assay: Inhibition of SERT-mediated 5-HT uptake in Wistar rat brain at 15 mg/kg, ip measured after 24 hrs; format: functional; conditions: route intraperitoneal
Method in brief: (§2)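 Male Wistar-derived rats were dosed ip (saline vehicle) and killed 24 h or 7 days later. Whole brains were homogenized in 8 vol 0.25 M sucrose.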

[7] = Inhibition of MAO in Wistar rat brain using [3H]serotonin as substrate
Rattus norvegicus [8] = organism: Rattus norvegicus; assay: Ratio of PCA IC50 to compound IC50 for MAO in Wistar rat brain using [3H]serotonin as substrate
Mus musculus [9] = assay: Increase in spontaneous locomotor activity in ICR Swiss mouse at 10 mg/kg, ip measured after 4 hrs post compound administration; format: functional, organism-based; parameters: dose 10 mg/kg; method in brief: as §1
Rattus norvegicus [10] = assay: Inhibition of SERT-mediated 5-HT uptake in Wistar rat brain at 15 mg/kg, ip measured after 7 days; format: functional; conditions: 168 h, route intraperitoneal; method in brief: as §2
Rattus norvegicus [11] = assay: Reduction in 5-HT level in Wistar rat brain synaptosomes at 15 mg/kg, ip measured after 7 days by fluorometric assay; format: functional; parameters: scale not given: the % may be the effect or the level left; conditions: route intraperitoneal
[12] = target: Sodium-dependent serotonin transporter (Rattus norvegicus, UniProt P31652); assay: Inhibition of SERT-mediated 5-HT uptake in Wistar rat brain synaptosomes; format: subcellular
Rattus norvegicus [13] = assay: Reduction in 5-HT level in Wistar rat brain synaptosomes at 7.5 mg/kg, ip measured after 4 hrs by fluorometric assay; format: functional; parameters: scale not given: the % may be the effect or the level left; conditions: route intraperitoneal
Rattus norvegicus [14] = assay: Reduction in 5-HT level in Wistar rat brain synaptosomes at 7.5 mg/kg, ip measured after 7 days by fluorometric assay; format: functional; parameters: scale not given: the % may be the effect or the level left; conditions: route intraperitoneal
Rattus norvegicus [15] = assay: Reduction in 5-HT level in Wistar rat brain synaptosomes at 7.5 mg/kg, ip measured after 24 hrs by fluorometric assay; format: functional; parameters: scale not given: the % may be the effect or the level left; conditions: route intraperitoneal
Rattus norvegicus [16] = assay: Inhibition of SERT-mediated 5-HT uptake in Wistar rat brain at 7.5 mg/kg, ip measured after 24 hrs; format: functional; conditions: route intraperitoneal; method in brief: as §2
Rattus norvegicus [17] = assay: Inhibition of SERT-mediated 5-HT uptake in Wistar rat brain at 7.5 mg/kg, ip measured after 7 days; format: functional; conditions: 168 h, route intraperitoneal; method in brief: as §2

Chain of Sodium-dependent serotonin transporter (Rattus norvegicus) (P31652 whole entry): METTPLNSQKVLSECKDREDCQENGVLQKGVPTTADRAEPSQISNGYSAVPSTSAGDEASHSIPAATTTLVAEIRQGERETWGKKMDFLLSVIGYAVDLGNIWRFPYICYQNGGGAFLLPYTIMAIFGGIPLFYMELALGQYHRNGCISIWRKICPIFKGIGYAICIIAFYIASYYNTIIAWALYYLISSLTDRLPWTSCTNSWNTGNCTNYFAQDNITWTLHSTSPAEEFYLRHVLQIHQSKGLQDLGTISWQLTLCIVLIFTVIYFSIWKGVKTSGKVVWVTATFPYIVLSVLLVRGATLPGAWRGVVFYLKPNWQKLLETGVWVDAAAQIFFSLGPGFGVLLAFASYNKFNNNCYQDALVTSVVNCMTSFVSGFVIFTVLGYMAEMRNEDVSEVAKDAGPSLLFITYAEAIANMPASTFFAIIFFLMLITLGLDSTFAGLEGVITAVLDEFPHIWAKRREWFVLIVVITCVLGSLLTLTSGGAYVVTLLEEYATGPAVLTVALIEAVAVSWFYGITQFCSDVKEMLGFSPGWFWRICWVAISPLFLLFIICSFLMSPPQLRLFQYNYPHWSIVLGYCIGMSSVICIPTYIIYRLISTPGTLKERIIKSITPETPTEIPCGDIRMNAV
Chain of Sodium-dependent serotonin transporter (P31652 whole entry): as above

Structure (SMILES) | LD50 [1] | Activity (Rattus norvegicus [2]) | Activity (Rattus norvegicus [3]) | Activity (Mus musculus [4]) | inhibition [5] | inhibition in vivo at 15 mg/kg (Rattus norvegicus [6]) | IC50 [7] | Ratio IC50 (Rattus norvegicus [8]) | Activity (Mus musculus [9]) | inhibition in vivo at 15 mg/kg (Rattus norvegicus [10]) | Activity (Rattus norvegicus [11]) | IC50 [12] | Activity (Rattus norvegicus [13]) | Activity (Rattus norvegicus [14]) | Activity (Rattus norvegicus [15]) | inhibition in vivo at 7.5 mg/kg (Rattus norvegicus [16]) | inhibition in vivo at 7.5 mg/kg (Rattus norvegicus [17])
CC(N)Cc1cc(Cl)cs1.Cl (racemic) | 128 mg/kg | 18.3% | 22.1% | Active | 18.7% | 6.7% |  |  |  |  |  |  |  |  |  |  | 
CC(N)Cc1sccc1Cl.Cl (racemic) | 101 mg/kg |  | 2.8% | inactive | 6.6% |  |  |  |  |  |  |  |  |  |  |  | 
CC(N)Cc1scc(Cl)c1Cl.Cl (racemic) | 121 mg/kg | 11.7% | 10.3% | Active | 27.5% | 0.4% | 250 nM | 15 |  |  |  |  |  |  |  |  | 
CC(N)Cc1sc(Cl)cc1Cl.Cl (racemic) | 135 mg/kg | 13.3% | 12.1% | inactive | 19.4% | 24.5% | 2500 nM |  |  |  |  |  |  |  |  |  | 
CC(N)Cc1cccs1.Cl (racemic) | 162 mg/kg |  | 4.3% | Active | 5.3% |  |  |  |  |  |  |  |  |  |  |  | 
CC(N)Cc1ccc(Cl)s1.Cl (racemic) | 113 mg/kg | 15.4% | 14.5% | Active | 17.7% | 4.1% |  |  | Active |  |  |  |  |  |  |  | 
CC(N)Cc1cc(Cl)c(Cl)s1.Cl (racemic) | 133 mg/kg | 50.7% | 49.3% | Active | 40.5% | 30.4% |  |  |  | 32.4% | 41.6% | 450 nM |  |  |  |  | 
CC(N)Cc1ccc(Cl)cc1.Cl (racemic) | 64 mg/kg |  |  |  | 38.4% |  | 3700 nM |  | Active |  |  | 500 nM | 48.6% | 63.7% | 47.6% | 45.5% | 34.3%
